In ChEMBL document CHEMBL2010758, “Antidotes to anthrax lethal factor intoxication. Part 3: Evaluation of core structures and further modifications to the C2-side chain” (Bioorg Med Chem Lett, 2012):
The source made the active and inactive calls. The calls are words filed in the database; no cut-off is given here.

Key:
RAW264.7 = experiment: Cytotoxicity against mouse RAW264.7 cells by MTT assay; type: cell-based
Interstitial collagenase = target: T1, Interstitial collagenase (Homo sapiens, UniProt P03956); experiment: Inhibition of MMP-1 using OmniMMP as substrate
T1 sequence (P03956 whole entry): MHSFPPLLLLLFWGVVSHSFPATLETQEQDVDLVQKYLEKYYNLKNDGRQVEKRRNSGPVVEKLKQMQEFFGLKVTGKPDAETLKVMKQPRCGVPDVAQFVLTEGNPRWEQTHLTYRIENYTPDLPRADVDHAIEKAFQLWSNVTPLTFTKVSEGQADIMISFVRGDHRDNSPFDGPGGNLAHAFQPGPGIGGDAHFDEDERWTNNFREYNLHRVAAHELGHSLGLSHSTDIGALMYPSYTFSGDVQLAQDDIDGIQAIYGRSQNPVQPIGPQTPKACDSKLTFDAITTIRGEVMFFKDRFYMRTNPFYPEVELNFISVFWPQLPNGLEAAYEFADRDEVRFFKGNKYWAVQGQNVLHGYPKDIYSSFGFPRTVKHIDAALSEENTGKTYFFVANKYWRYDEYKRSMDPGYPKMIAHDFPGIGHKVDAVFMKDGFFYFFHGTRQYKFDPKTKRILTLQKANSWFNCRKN

Stromelysin-1 = Stromelysin-1 (Homo sapiens, UniProt P08254); experiment: Inhibition of MMP-3 using OmniMMP as substrate
[1] = target: Matrix metalloproteinase-9 (Homo sapiens, UniProt P14780); experiment: Inhibition of MMP-9 using OmniMMP as substrate
[2] = target: Macrophage metalloelastase (Homo sapiens, UniProt P39900); experiment: Inhibition of MMP-12 using OmniMMP as substrate
[3] = target: Matrix metalloproteinase-14 (Homo sapiens, UniProt P50281); experiment: Inhibition of MMP-14 using OmniMMP as substrate
Cytochrome P450 2D6 = Cytochrome P450 2D6 (Homo sapiens, UniProt P10635); experiment: Inhibition of CYP2D6; type: ADME
[4] = target: Voltage-gated inwardly rectifying potassium channel KCNH2 (Homo sapiens, UniProt Q12809); experiment: Inhibition of human ERG by fluorescence polarization assay
[5] = Lipophilicity, Log D of the compound; type: physicochemical; details: octanol/water
[6] = Stability in rat liver microsomes assessed as compound remaining at 30 mins; type: ADME, Microsome; details: read-out: Stability
Outline: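 Compound incubated with rat liver microsomes for 30 min. Result given as percent of parent compound remaining at t = 30 min.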

[7] = Stability of the compound in presence of UGT; type: ADME
Outline: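 UGT (glucuronidation) stability assay, incubated for 30 min. Result given as percent of compound remaining at t = 30 min.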

Plasma = experiment: Stability in plasma assessed as compound remaining at 3 hrs; type: ADME, cell-free
Outline: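 Compound incubated in plasma. Result given as percent of compound remaining at 3 hours.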

Rattus norvegicus [8] = experiment: Inhibition of Anthrax LT-induced toxicity in Fischer 344 rat assessed as increase in survival at 5 mg/kg, iv administered 20 to 30 mins after LT challenge; type: functional, organism-based; parameters: dose 5 mg/kg
Rattus norvegicus [9] = experiment: Inhibition of Anthrax LT-induced toxicity in Fischer 344 rat assessed as increase in survival at 2.5 mg/kg, iv administered 20 to 30 mins after LT challenge; type: functional, organism-based; parameters: dose 2.5 mg/kg
Lethal factor = target: T2, Lethal factor (Bacillus anthracis, UniProt P15917); experiment: Inhibition of N-terminal 6-histine tagged Bacillus anthracis LF 263-C terminal catalytic domain using MCA-KKVYPYPME-Dap(Dnp)-NH2 as substrate after 4 hrs by FRET analysis
T2 sequence (P15917 whole entry): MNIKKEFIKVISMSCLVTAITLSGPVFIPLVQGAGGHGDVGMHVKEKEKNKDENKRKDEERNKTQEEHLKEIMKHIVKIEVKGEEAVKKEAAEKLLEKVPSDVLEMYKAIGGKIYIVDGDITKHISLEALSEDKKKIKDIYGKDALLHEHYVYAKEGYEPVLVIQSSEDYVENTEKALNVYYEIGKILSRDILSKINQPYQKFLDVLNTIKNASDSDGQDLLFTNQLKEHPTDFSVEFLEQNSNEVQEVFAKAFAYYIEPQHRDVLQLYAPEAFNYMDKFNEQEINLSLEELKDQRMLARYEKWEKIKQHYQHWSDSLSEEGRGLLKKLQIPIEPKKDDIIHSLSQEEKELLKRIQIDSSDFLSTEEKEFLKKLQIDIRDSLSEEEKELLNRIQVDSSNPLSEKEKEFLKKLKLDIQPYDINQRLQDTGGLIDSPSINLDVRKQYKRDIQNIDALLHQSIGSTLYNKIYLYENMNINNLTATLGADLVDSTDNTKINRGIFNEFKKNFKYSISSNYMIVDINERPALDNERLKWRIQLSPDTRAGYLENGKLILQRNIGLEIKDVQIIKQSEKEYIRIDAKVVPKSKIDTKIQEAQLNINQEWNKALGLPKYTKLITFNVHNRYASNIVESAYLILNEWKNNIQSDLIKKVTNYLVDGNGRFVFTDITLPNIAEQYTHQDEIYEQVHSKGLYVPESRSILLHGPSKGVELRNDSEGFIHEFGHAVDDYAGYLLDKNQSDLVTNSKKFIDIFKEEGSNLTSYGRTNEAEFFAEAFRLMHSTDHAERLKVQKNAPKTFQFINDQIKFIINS

Rattus norvegicus [10] = experiment: Inhibition of Anthrax LT-induced toxicity in Fischer 344 rat assessed as increase in survival at 1.25 mg/kg, iv administered 20 to 30 mins after LT challenge; type: functional, organism-based; parameters: dose 1.25 mg/kg
Oryctolagus cuniculus [11] = experiment: Tmax in NZW rabbit at 10 mg/kg, sc; type: ADME, organism-based; parameters: dose 10 mg/kg, route subcutaneous; details: in vivo
Outline: (§1)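 Single subcutaneous dose of 10 mg/kg given to NZW rabbits in DMSO:PEG400:pH 6 citrate buffer (2:10:88). Plasma drug levels were followed over time, including a 12 h sample. Tmax, Cmax, terminal (β) half-life and AUC to infinity were derived from the plasma concentration–time profile.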

Oryctolagus cuniculus [12] = experiment: Cmax in NZW rabbit at 10 mg/kg, sc; type: ADME, organism-based; parameters: dose 10 mg/kg, route subcutaneous; details: in vivo; outline: as §1
Oryctolagus cuniculus [13] = experiment: Terminal half life in NZW rabbit at 10 mg/kg, sc; type: ADME, organism-based; parameters: dose 10 mg/kg, route subcutaneous; details: in vivo; outline: as §1
Oryctolagus cuniculus [14] = experiment: AUC (infinity) in NZW rabbit at 10 mg/kg, sc; type: ADME, organism-based, Plasma; parameters: time infinity, dose 10 mg/kg, route subcutaneous; details: in vivo; outline: as §1
[15] = Plasma concentration in NZW rabbit at 10 mg/kg, sc at 12 hrs; type: ADME, organism-based, Oryctolagus cuniculus; parameters: dose 10 mg/kg, route subcutaneous; outline: as §1

Chain of Macrophage metalloelastase (P39900 whole entry): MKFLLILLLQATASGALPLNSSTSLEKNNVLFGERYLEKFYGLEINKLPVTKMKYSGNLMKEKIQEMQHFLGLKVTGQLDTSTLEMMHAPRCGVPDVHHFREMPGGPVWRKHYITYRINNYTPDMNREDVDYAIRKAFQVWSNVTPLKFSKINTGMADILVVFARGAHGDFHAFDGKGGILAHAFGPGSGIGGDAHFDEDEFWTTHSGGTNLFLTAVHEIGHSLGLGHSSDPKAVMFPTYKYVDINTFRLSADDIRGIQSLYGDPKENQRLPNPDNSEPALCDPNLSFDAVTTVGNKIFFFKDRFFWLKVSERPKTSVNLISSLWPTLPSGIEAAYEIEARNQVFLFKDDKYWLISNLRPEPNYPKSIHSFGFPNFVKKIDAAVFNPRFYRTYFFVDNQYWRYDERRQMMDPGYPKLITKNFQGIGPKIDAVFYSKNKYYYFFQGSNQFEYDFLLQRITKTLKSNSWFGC
Chain of Voltage-gated inwardly rectifying potassium channel KCNH2 (Q12809 whole entry): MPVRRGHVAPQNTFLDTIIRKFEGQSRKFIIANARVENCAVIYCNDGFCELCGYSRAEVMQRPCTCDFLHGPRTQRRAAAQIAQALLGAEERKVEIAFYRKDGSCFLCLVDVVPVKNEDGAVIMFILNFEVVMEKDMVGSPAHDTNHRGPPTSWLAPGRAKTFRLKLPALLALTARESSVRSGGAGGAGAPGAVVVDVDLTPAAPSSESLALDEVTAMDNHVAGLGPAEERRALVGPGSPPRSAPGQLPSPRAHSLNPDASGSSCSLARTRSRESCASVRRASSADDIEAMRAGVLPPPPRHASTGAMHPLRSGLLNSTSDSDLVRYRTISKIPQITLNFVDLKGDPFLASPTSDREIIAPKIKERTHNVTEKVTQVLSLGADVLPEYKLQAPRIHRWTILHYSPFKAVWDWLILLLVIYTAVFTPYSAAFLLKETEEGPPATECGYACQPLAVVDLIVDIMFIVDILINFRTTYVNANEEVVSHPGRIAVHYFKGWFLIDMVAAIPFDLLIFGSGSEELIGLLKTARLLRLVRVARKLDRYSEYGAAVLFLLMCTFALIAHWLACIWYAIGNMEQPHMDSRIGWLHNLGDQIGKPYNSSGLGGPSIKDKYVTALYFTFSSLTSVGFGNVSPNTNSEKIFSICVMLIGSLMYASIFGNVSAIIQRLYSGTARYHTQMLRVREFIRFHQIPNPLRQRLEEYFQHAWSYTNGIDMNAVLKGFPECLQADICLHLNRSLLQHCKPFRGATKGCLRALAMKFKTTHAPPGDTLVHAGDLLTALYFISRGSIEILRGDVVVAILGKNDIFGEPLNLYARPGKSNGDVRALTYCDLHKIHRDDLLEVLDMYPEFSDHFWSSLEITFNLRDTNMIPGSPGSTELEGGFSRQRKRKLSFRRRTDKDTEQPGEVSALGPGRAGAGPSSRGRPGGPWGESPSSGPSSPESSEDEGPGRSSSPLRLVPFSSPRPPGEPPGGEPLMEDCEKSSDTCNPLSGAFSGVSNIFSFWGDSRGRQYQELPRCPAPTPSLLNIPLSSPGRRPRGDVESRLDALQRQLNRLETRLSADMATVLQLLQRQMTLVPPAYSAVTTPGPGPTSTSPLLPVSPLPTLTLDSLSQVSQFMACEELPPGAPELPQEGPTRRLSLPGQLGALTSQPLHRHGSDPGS
Chain of Cytochrome P450 2D6 (P10635 whole entry): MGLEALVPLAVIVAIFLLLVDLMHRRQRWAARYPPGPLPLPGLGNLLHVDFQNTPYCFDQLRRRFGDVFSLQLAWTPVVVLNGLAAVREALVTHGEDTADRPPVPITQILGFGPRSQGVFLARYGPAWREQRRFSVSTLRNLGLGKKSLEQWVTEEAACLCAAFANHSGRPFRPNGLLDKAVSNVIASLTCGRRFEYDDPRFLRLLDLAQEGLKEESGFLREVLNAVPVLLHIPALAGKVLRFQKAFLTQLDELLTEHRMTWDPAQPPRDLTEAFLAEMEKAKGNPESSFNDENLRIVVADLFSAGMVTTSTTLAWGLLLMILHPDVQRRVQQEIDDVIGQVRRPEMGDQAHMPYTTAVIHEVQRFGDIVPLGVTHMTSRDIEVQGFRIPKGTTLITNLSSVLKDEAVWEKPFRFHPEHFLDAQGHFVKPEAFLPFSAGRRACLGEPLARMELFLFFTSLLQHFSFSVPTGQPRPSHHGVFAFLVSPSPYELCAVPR
Chain of Stromelysin-1 (P08254 whole entry): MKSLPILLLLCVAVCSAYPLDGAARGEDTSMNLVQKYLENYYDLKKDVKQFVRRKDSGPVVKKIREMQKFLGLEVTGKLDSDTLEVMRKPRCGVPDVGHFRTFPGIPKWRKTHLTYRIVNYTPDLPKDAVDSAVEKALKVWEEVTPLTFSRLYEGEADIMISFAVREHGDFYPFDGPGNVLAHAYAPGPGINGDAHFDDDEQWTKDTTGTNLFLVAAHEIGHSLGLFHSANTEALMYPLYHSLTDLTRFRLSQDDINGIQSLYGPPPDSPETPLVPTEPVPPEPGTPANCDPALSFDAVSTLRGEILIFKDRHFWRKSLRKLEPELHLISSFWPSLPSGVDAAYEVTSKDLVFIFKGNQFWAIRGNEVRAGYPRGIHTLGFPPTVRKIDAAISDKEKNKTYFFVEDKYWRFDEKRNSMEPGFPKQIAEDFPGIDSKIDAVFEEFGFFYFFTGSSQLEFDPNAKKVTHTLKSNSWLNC
Chain of Matrix metalloproteinase-9 (P14780 whole entry): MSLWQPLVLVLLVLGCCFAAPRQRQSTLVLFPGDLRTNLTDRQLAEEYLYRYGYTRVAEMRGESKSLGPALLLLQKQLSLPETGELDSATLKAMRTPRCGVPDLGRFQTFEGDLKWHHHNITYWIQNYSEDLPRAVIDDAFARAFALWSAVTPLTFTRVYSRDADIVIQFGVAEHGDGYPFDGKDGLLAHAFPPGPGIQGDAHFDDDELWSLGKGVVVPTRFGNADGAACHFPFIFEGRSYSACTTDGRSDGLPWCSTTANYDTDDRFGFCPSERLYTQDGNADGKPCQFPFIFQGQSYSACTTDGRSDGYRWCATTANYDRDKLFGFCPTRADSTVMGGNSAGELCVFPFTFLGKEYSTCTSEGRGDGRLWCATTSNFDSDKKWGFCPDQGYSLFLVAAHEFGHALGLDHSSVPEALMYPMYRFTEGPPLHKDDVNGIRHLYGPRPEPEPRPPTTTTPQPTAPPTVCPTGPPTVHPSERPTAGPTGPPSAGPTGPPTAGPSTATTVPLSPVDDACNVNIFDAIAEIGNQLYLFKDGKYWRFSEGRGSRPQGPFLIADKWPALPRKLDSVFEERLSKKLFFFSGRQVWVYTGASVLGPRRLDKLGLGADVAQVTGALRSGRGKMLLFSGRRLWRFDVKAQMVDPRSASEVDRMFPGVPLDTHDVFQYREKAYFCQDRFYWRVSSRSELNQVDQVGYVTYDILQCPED

| Compound | CC50 (RAW264.7) | Ki (Interstitial collagenase) | Ki (Stromelysin-1) | Ki [1] | Ki [2] | Ki [3] | IC50 (Cytochrome P450 2D6) | logD [5] | remaining at 0.5 h [6] | Stability [7] | Stability (Plasma) | Survival increase (active/not active) (Rattus norvegicus [8]) | inhibition (Rattus norvegicus [9]) | Ki (Lethal factor) | also measured |
| --- | --- | --- | --- | --- | --- | --- | --- | --- | --- | --- | --- | --- | --- | --- | --- |
| Cc1cc(N[C@H](CCCCNCc2ccc(F)cc2)C(=O)NO)cc(C)c1F | 61 µM | > 50 µM | > 50 µM | > 50 µM | > 50 µM | > 50 µM | 1.35 µM | 2.3 | 60% | 38% | 90% | Active | Active |  | IC50 [4]: 1.23 µM |
| CO[C@H](C[C@H](CCCCNCc1ccc(F)cc1)C(=O)NO)c1ccc(F)cc1 | 55 µM | 33 µM | > 50 µM | 21 µM | 2.3 µM | > 50 µM |  | 2.4 | 91% | 99% |  | Active |  |  |  |
| Cc1cc(O[C@H](CCCCNCc2ccc(F)cc2)C(=O)NO)cc(C)c1F | 26 µM | > 50 µM | > 50 µM | > 50 µM | > 50 µM | > 50 µM | 0.23 µM | 3.1 | 3% | 76% | 61% | inactive |  |  | IC50 [4]: 0.79 µM |
| Cc1cc(C[C@H](CCCCNCc2ccc(F)cc2)C(=O)NO)cc(C)c1F | 16 µM | > 50 µM | > 50 µM | > 50 µM | > 50 µM | > 50 µM | 0.02 µM | 2.2 | 18% | 79% | 100% | Active | Active |  | IC50 [4]: 4.65 µM |
| Cc1cc(C[C@H](CCCCN[C@H](C)c2ccc(F)cc2)C(=O)NO)cc(C)c1F |  |  |  |  |  |  |  |  |  |  |  |  |  | 0.3 nM |  |
| Cc1cc(C[C@H](CCCCN[C@@H](C)c2ccc(F)cc2)C(=O)NO)cc(C)c1F |  |  |  |  |  |  |  |  |  |  |  |  |  | 0.49 nM |  |
| CC[C@@H](NCCCC[C@@H](Cc1cc(C)c(F)c(C)c1)C(=O)NO)c1ccc(F)cc1 |  |  |  |  |  |  |  |  |  |  |  |  |  | 0.04 nM |  |
| CC[C@H](NCCCC[C@@H](Cc1cc(C)c(F)c(C)c1)C(=O)NO)c1ccc(F)cc1 |  |  |  |  |  |  |  |  |  |  |  |  |  | 0.11 nM |  |
| Cc1cc(C[C@H](CCCCN[C@H](CC(C)C)c2ccc(F)cc2)C(=O)NO)cc(C)c1F |  |  |  |  |  |  |  |  |  |  |  |  |  | 0.23 nM |  |
| Cc1cc(C[C@H](CCCCN[C@@H](CC(C)C)c2ccc(F)cc2)C(=O)NO)cc(C)c1F |  |  |  |  |  |  |  |  |  |  |  |  |  | 1.3 nM |  |
| Cc1cc(C[C@H](CCCCN[C@H](Cc2ccccc2)c2ccc(F)cc2)C(=O)NO)cc(C)c1F |  |  |  |  |  |  |  |  |  |  |  |  |  | 0.6 nM |  |
| Cc1cc(C[C@H](CCCCN[C@@H](Cc2ccccc2)c2ccc(F)cc2)C(=O)NO)cc(C)c1F |  |  |  |  |  |  |  |  |  |  |  |  |  | 2 nM |  |
| CCC(NCCCC[C@@H](Cc1cc(C)c(F)c(C)c1)C(=O)NO)c1ccc(F)cc1 (mixture of isomers) | 15 µM | > 50 µM | > 50 µM | > 50 µM | > 50 µM | > 50 µM | 0.08 µM | 2.9 | 55% | 100% | 95% | Active | Active | 0.31 nM | inhibition (Rattus norvegicus [10]): Active |
| CCC(NCCCC[C@@H](Nc1cc(C)c(F)c(C)c1)C(=O)NO)c1ccc(F)cc1 (mixture of isomers) | 32 µM | > 50 µM | > 50 µM | > 50 µM | > 50 µM | > 50 µM | 0.24 µM | 3.3 | 75% | 74% | 84% | Active | Active | 0.17 nM | IC50 [4]: 0.95 µM; inhibition (Rattus norvegicus [10]): inactive |
| CCC(NCCCC[C@@H](Oc1cc(C)c(F)c(C)c1)C(=O)NO)c1ccc(F)cc1 (mixture of isomers) | 21 µM | > 50 µM | > 50 µM | > 50 µM | > 50 µM | > 50 µM |  | 3.3 | 7% | 75% | 38% | Active |  | 1 nM |  |
| CCC(NCCCC[C@@H](C[C@@H](OC)c1ccc(F)cc1)C(=O)NO)c1ccc(F)cc1 (mixture of isomers) | 35 µM | 47 µM | 31 µM | 11 µM | 12 µM | > 50 µM | 0.16 µM | 2.9 | 75% | 100% | 94% | Active | Active | 0.27 nM | Tmax (Oryctolagus cuniculus [11]): 0.3 h; Cmax (Oryctolagus cuniculus [12]): 1300 nM; beta t1/2 (Oryctolagus cuniculus [13]): 5.3 h; AUC (Oryctolagus cuniculus [14]): 2637.6 ng·h/mL; concentration at 12 h [15]: 79 nM |
